Reference: ChEMBL document CHEMBL1255259, “Phosphorothioate-modified oligodeoxynucleotides inhibit human cytomegalovirus replication by blocking virus entry” (Antimicrob Agents Chemother, 2008)
Activity calls are given as the source filed them. No cut-off for these calls is given here.

Experiments:
[1] = Cytotoxicity against HELF assessed as cell viability after 6 days by MTT assay; type: cell-based; conditions: human, HELF cells
Procedure, shortened: (§1)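 HELF exposed to rising ODN concentrations (up to 10 μM) for 6 days; viable cells measured by MTT. CC50 taken as concentration that cuts viability to 50%.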

Human alphaherpesvirus 1 [2] = test: Antimicrobial activity against Human herpesvirus 1 infected in compound pretreated HELF assessed as inhibition of viral replication at 0.1 uM; type: functional, organism-based
Procedure, shortened: (§2)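 HELF pretreated with ODN (0.1 or 1 μM) 1 h before infection with a clinical HSV-1 isolate at MOI 0.1; ODN kept in medium after 2 h adsorption. Harvest at 48 h p.i., sonication, plaque titration on Vero cells. Means ± SD of three independent experiments.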

Human alphaherpesvirus 1 [3] = test: Antimicrobial activity against Human herpesvirus 1 infected in compound pretreated HELF assessed as inhibition of viral replication at 1 uM; type: functional, organism-based; procedure, shortened: as §2
Human betaherpesvirus 5 [4] = test: Antimicrobial activity against Human cytomegalovirus AD169 infected in HELF assessed as inhibition of viral replication at 0.1 uM measured after 6 days post-infection; type: functional, organism-based
Human betaherpesvirus 5 [5] = test: Antimicrobial activity against Human cytomegalovirus AD169 infected in HELF assessed as inhibition of viral replication at 1 uM measured after 6 days post-infection; type: functional, organism-based
Human betaherpesvirus 5 [6] = test: Antimicrobial activity against 0.1 uM compound pretreated Human cytomegalovirus AD169 infected in HELF assessed as reduction in viral titer at 4 degC; type: functional, organism-based
Procedure, shortened: (§3)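 HCMV AD169 (10^4 PFU) incubated with ODN at 0.1 μM at 4 or 37°C for various times; samples then diluted to bring ODN below an antivirally active level; residual infectivity titrated by plaque assay on HELF. Means ± SD of three independent experiments.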

Human betaherpesvirus 5 [7] = test: Antimicrobial activity against 0.1 uM compound pretreated Human cytomegalovirus AD169 infected in HELF assessed as reduction in viral titer 37 degC; type: functional, organism-based; procedure, shortened: as §3
Human betaherpesvirus 5 [8] = test: Antimicrobial activity against Human cytomegalovirus AD169 infected in 0.1 uM compound pretreated HELF assessed as inhibition of viral replication measured after 6 days post-infection; type: functional, organism-based
Procedure, shortened: (§4)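 HELF pretreated with ODN 1 h before infection with HCMV AD169 (MOI 1); ODN kept in medium after 2 h adsorption at 37°C. At 6 days p.i., cells plus supernatants sonicated and titrated by plaque assay on HELF; plaques counted microscopically, expressed as PFU/ml (log10) or % of control. IC50/IC90 by linear regression; duplicate wells, three independent experiments, means ± SD.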

Human betaherpesvirus 5 [9] = test: Antimicrobial activity against Human cytomegalovirus AD169 infected in 1 uM compound pretreated HELF assessed as inhibition of viral replication measured after 6 days post-infection; type: functional, organism-based; procedure, shortened: as §4
Human betaherpesvirus 5 [10] = test: Antimicrobial activity against Human cytomegalovirus AD169 infected in compound pretreated HELF assessed as inhibition of viral replication measured after 6 days post-infection; type: functional, organism-based; conditions: Human betaherpesvirus 5, AD169, HELF; procedure, shortened: as §4
[11] = Cytotoxicity against HELF assessed as cell viability by MTT assay after 6 days at <=10 uM; type: cell-based; conditions: human, 144 h; procedure, shortened: as §1

Which CC50 at 144 h [1] does the source give for `Cc1cn([C@H]2C[C@H](OP(O)(O)=S)[C@@H](COP(O)(=S)O[C@H]3C[C@H](n4cc(C)c(=O)[nH]c4=O)O[C@@H]3COP(O)(=S)O[C@H]3[C@@H](O)[C@H](n4cnc5c(=O)[nH]c(N)nc54)O[C@@H]3COP(O)(=S)O[C@H]3[C@@H](O)[C@H](n4ccc(N)nc4=O)O[C@@H]3COP(O)(=S)O[C@H]3C[C@H](n4cc(C)c(=O)[nH]c4=O)O[C@@H]3COP(O)(=S)O[C@H]3[C@@H](O)[C@H](n4cnc5c(=O)[nH]c(N)nc54)O[C@@H]3COP(O)(=S)O[C@H]3C[C@H](n4cc(C)c(=O)[nH]c4=O)O[C@@H]3COP(O)(=S)O[C@H]3C[C@H](n4cc(C)c(=O)[nH]c4=O)O[C@@H]3COP(O)(=S)O[C@H]3C[C@H](n4cc(C)c(=O)[nH]c4=O)O[C@@H]3COP(O)(=S)O[C@H]3C[C@H](n4cc(C)c(=O)[nH]c4=O)O[C@@H]3COP(O)(=S)O[C@H]3[C@@H](O)[C@H](n4cnc5c(=O)[nH]c(N)nc54)O[C@@H]3COP(O)(=S)O[C@H]3[C@@H](O)[C@H](n4ccc(N)nc4=O)O[C@@H]3COP(O)(=S)O[C@H]3C[C@H](n4cc(C)c(=O)[nH]c4=O)O[C@@H]3COP(O)(=S)O[C@H]3[C@@H](O)[C@H](n4cnc5c(=O)[nH]c(N)nc54)O[C@@H]3COP(O)(=S)O[C@H]3[C@@H](O)[C@H](n4ccc(N)nc4=O)O[C@@H]3COP(O)(=S)O[C@H]3C[C@H](n4cc(C)c(=O)[nH]c4=O)O[C@@H]3COP(O)(=S)O[C@H]3C[C@H](n4cc(C)c(=O)[nH]c4=O)O[C@@H]3COP(O)(=S)O[C@H]3C[C@H](n4cc(C)c(=O)[nH]c4=O)O[C@@H]3COP(O)(=S)O[C@H]3[C@@H](O)[C@H](n4cnc5c(=O)[nH]c(N)nc54)O[C@@H]3COP(O)(=S)O[C@H]3[C@@H](O)[C@H](n4ccc(N)nc4=O)O[C@@H]3COP(O)(=S)O[C@H]3C[C@H](n4cc(C)c(=O)[nH]c4=O)O[C@@H]3COP(O)(=S)O[C@H]3[C@@H](O)[C@H](n4cnc5c(=O)[nH]c(N)nc54)O[C@@H]3COP(O)(=S)O[C@H]3[C@@H](O)[C@H](n4ccc(N)nc4=O)O[C@@H]3COP(O)(=S)O[C@H]3C[C@H](n4cc(C)c(=O)[nH]c4=O)O[C@@H]3CO)O2)c(=O)[nH]c1=O` (some centres not stated) here?
Its CC50 at 144 h is over 10000 nM.

What about the inhibition (Human alphaherpesvirus 1 [2]) of the same compound?
The inhibition was “inactive”.

And the inhibition (Human alphaherpesvirus 1 [3])?
Its inhibition is “inactive”.

What about the inhibition (Human betaherpesvirus 5 [4]) of the same compound?
Its inhibition is “inactive”.

And the inhibition (Human betaherpesvirus 5 [5])?
Its inhibition is “inactive”.

What about the inhibition (Human betaherpesvirus 5 [6]) of the same compound?
The inhibition was “inactive”.

What about the inhibition (Human betaherpesvirus 5 [7]) of the same compound?
The inhibition was “inactive”.

What about the inhibition (Human betaherpesvirus 5 [8]) of the same compound?
Its inhibition is “Active”.

And the inhibition (Human betaherpesvirus 5 [9])?
The inhibition was “Active”.

What about the IC50 (Human betaherpesvirus 5 [10]) of the same compound?
The IC50 was 50 nM.

What about the IC90 (Human betaherpesvirus 5 [10]) of the same compound?
The IC90 was 800 nM.

What about the Activity [11] of the same compound?
The Activity was “Non-toxic”.
